The source of these data is ChEMBL document CHEMBL1145774, “Synthesis and biological effects of novel 2-amino-3-naphthoylthiophenes as allosteric enhancers of the A1 adenosine receptor” (J Med Chem, 2003).

Test [1] deals with T1, Adenosine receptor A1 (Homo sapiens) (UniProt P30542).
T1 sequence (whole entry): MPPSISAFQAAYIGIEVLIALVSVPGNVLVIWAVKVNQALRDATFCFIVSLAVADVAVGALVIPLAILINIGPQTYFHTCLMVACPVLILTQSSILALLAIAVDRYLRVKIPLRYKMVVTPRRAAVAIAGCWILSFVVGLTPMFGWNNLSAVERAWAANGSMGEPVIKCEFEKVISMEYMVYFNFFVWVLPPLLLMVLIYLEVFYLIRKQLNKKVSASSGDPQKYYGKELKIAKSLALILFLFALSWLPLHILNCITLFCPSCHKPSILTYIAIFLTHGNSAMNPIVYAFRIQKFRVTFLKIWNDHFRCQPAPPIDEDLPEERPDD
In words: Percent change in cAMP content of CHO (Chinese hamster ovary) cells expressing human Adenosine A1 receptor at 1 uM. The format is functional, cell-based. Summed up:
(§1)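 CHO cells stably expressing human A1 receptor (~8000 fmol/mg protein) were grown in Ham's F-12 with 10% FBS and G-418 for 48 h to confluence. HCl (50 mM final) stopped the reaction, and cAMP was measured by radioimmunoassay. Values are % change versus no-compound control, mean ± SEM of six experiments.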

The target in test [2] is T1, Adenosine receptor A1 (Homo sapiens). In words: Percent change in cAMP content of CHO (Chinese hamster ovary) cells expressing human Adenosine A1 receptor at 0.1 uM. The format is functional, cell-based. The method in brief: as §1
Test [3] has the same target. In words: Dissociation of [3H]CCPA from Adenosine A1 receptor in CHO cells at 10 uM as percent K-1. Format: cell-based. Summed up: (§2)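 [3H]CCPA was bound to ADA-treated CHO:hA1 membranes in 50 mM Tris-HCl pH 7.4 at 25 °C. Dissociation was started by adding R-PIA (1 µM) with test agent (10 µM), and specific binding was measured 2–180 min afterwards. Kinetic fits gave t1/2 and K-1, expressed as % change from control. Values are the mean of three experiments.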

The target is the same in test [4]. Description: Percent change in cAMP content of CHO (Chinese hamster ovary) cells expressing human Adenosine A1 receptor at 0.01 uM. The format is functional, cell-based. The method in brief:
as §1

Test [5] deals with Adenosine receptor A2a (Homo sapiens) (UniProt P29274). Description: Ability to displace the binding of [3H]-ZM 241385, to the ligand binding site of CHO:hA2A (human Adenosine A2A receptor) at concentration of 10 uM. The method in brief: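 CHO:hA2A membranes (100 µg protein, ADA-treated) were incubated with 2 nM [3H]ZM 241385 in Tris-HCl with MgCl2, pH 7.4, for 60 min at 4 °C, with compound from DMSO (1% final). Nonspecific binding was taken with 1 µM ZM241385. After filtration, results are % displacement by 10 µM compound, ±STD, n = 3.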

The target of test [6] is T1, Adenosine receptor A1 (Homo sapiens). In words: Ability to displace the binding of [3H]DPCPX to the ligand binding site of CHO:hA1 (human Adenosine A1 receptor) at concentration of 10 uM. Summed up:
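Membranes came from hypotonic lysis of CHO:hA1 cells, a 100 000g pellet and ADA 2 U/mL treatment for 30 min at 37 °C. Membranes (100 µg protein) were incubated with 1 nM [3H]DPCPX in Tris-HCl pH 7.4 for 150 min at 25 °C, with compound added from DMSO (1% final). Nonspecific binding was taken with 1 µM DPCPX, and bound ligand was separated on GF/B filters.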

The target of test [7] is T2, Adenosine receptor A3 (Homo sapiens) (UniProt P0DMS8).
T2 sequence (whole entry): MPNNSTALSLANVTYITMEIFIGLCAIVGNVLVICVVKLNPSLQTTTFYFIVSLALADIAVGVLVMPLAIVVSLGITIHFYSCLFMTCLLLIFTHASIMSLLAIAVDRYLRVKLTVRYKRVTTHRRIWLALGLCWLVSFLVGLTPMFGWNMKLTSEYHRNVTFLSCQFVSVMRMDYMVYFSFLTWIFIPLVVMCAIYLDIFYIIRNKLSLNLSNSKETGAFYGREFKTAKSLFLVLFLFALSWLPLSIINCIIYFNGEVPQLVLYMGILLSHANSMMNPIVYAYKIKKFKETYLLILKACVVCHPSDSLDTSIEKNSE
In words: Ability to displace the binding of [3H]-MRE 3008-F20 to the ligand binding site of CHO:hA3 (human Adenosine receptor) at concentration of 10 uM. Summed up: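 Assays used 2 nM [3H]MRE 3008F20 on CHO:hA3 membranes (100 µg protein, ADA-treated) for 150 min at 4 °C, in Tris-HCl with MgCl2 and 1 mM EDTA, pH 7.4, with compound from DMSO (1% final). Bound ligand was separated by filtration. Results are % displacement by 10 µM compound, ±STD, n = 3.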

Test [8] concerns the target T1, Adenosine receptor A1 (Homo sapiens). Description: Dissociation rate of [3H]CCPA from Adenosine A1 receptor expressing CHO cells at 10 uM as percent t1/2. Format: cell-based. The method in brief: as §2
For test [9] the target is unchanged. Description: Percent change in cAMP content of CHO (Chinese hamster ovary) cells expressing human Adenosine A1 receptor at 10 uM. The format is functional, cell-based. The method in brief:
as §1

Test [10] has the same target. Description: Percent change in cAMP in CHO cells expressing human Adenosine A1 receptor at 1 uM. The format is functional, cell-based. Summed up:
as §1

Adenosine receptor A2a (Homo sapiens), sequence (P29274 whole entry): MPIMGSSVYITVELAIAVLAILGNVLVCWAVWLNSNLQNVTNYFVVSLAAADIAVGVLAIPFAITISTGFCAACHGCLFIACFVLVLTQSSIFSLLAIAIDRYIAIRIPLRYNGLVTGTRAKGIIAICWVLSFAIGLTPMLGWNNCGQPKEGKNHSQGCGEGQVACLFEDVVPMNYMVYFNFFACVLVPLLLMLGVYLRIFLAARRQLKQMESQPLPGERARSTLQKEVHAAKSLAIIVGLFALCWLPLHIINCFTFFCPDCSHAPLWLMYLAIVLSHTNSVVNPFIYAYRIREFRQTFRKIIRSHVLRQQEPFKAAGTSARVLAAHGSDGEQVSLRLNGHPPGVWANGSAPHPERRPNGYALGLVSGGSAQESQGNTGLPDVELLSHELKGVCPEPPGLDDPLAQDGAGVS

As for `Nc1sc2c(c1C(=O)c1ccc(Br)c3ccccc13)CCCC2`, the Change in test [1] is -29%; in test [2], -10%; in test [4] it was -6%; in test [9], -72%. This compound also displayed a K-1 decrease in [3] of 30%. Besides, the inhibition in test [5] is 3%; in [6], 12%; in test [7], 48.5%. In [8], the T1/2 increase amounted to 43%.
On to `Nc1sc2c(c1C(=O)c1cccc3ccccc13)CCCC2`, for which the Change in test [1] is -22%; in test [2], -15%; in test [4], -11%; in test [9], -52%. Also, the K-1 decrease in test [3] worked out at 23%. Also, the inhibition in [5] was -0%; in test [6], 2%; in test [7] it was 34.5%. Further, the T1/2 increase in test [8] came out at 29%.
For `Cc1sc(N)c(C(=O)c2cccc3ccccc23)c1C`, the Change in [2] is -3%; in test [10], 6%; in test [4], -0.6%; in test [9], -45%. Further, the K-1 decrease in test [3] was found to be 46%. Moreover, the inhibition in [5] was -0%; in [6] it was -0%; in [7], 18%. In addition, the T1/2 increase in [8] was found to be 85%.
Take `Nc1sc2c(c1C(=O)c1ccc3ccccc3c1)CCC2`: the Change in test [1] is -15%; in [2] it was -14%; in test [4] it was -19%; in test [9], -51%. This compound came in with a K-1 decrease in test [3] of 29%. Besides, the inhibition was -0% in test [5], 14.5% in [6] and 54% in [7]. The same compound returned a T1/2 increase in test [8] of 42%.
In the case of `Nc1sc2c(c1C(=O)c1ccc3ccccc3c1)CCCC2`, the Change in [1] is -28%; in test [2], -24%; in [4], -13%; in [9] it was -42%. Besides, the K-1 decrease in [3] stood at 9%. The inhibition in test [5] was -0%; in [6] it was 3.3%; in test [7], -0%. The T1/2 increase in [8] amounted to 10%.
`Nc1sc2c(c1C(=O)c1ccc(I)c3ccccc13)CCCC2`: the Change was -24% in test [1], -4% in test [2], -3% in test [4] and -67% in test [9]. Further, the K-1 decrease in test [3] is 38%. The inhibition in test [5] came out at 3%; in test [6], 15.3%; in test [7], 48%. This compound displayed a T1/2 increase in test [8] of 60%.
As to `Nc1sc2c(c1C(=O)c1ccc(Cl)c3ccccc13)CCC2`, the Change was -27% in test [1], 15% in [2], -10% in test [4] and -55% in [9]. In [3], this compound returned a K-1 decrease of 30%. The inhibition in test [5], in test [6] and in test [7] was -0% in each case. Besides, the T1/2 increase in [8] stood at 43%.
As for `Cc1sc(N)c(C(=O)c2cccc(C(F)(F)F)c2)c1C`, the Change is -13% in [1], -7% in test [2], -1% in [4] and -50% in test [9]. Moreover, the K-1 decrease in [3] was 30%. Moreover, the inhibition in test [5] is -0%; in [6], -0%; in [7], 21%. The same compound came in with a T1/2 increase in test [8] of 43%.
